# High-throughput results (PubChem BioAssay)
# This is a sample that favours compounds with a hit; in the whole collection about 3.1% have one here.
# CFTR F508del cor – CFTR F508del correction in bronchial cells | CFBE cells, YFP halide quenching; stimulated with forskolin plus potentiator P3; % fluorescence drop versus neutral controls | activity (quench increase), % at 7.58 µM | actives 0.36% (n = 350,000) | AID 720511;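 active = mean added fluorescence quench of at least 8% versus neutral control, with both replicates also reaching 8%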;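 also: cells transiently co-express mutant CFTR-F508del with the halide-sensitive YFP; corrector assay measuring rescue of mutant channel to the surface after 24 h compound exposure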
# rRNA inh HTS – selective bacterial rRNA inhibition in E. coli; actives 1.6% (n = 350,000); GFP signal change (wild-type ribosome), % (test concentration not listed); AID 720706; E. coli WT GFP vs humanized-ribosome RFP mutants, fluorescence, 24 h; stronger effect = lower value; DMSO median 0, no signal -100;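 active = significant combined selectivity score with lowered wild-type GFP, culture density cut under 30%, mutant RFP and density less affected; inactive = any of these conditions unmet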
# SIRT5 block – blocks human SIRT5 desuccinylation of peptide | Purified SirT5, succinyl-peptide AMC, trypsin-coupled fluorescence | inhibition, % at 15 µM | actives 1.1% (n = 330,000); in the data active = inhibition above about 15%
# Target sequence (Q9NXA8 whole entry, looked up): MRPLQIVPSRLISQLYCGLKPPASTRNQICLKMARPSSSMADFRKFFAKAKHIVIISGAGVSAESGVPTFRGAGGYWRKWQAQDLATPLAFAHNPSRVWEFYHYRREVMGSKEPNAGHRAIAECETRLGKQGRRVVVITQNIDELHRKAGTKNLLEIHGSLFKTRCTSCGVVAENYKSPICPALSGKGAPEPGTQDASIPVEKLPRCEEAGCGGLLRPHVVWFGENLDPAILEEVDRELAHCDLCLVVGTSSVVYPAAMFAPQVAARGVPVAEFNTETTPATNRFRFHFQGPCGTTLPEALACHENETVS
# ERAP1 HTS inh – inhibitors of human ERAP1 aminopeptidase; actives 0.15% (n = 340,000); Q9NZ08; inhibition, % at 10.7 µM; recombinant ERAP1, Leu-AMC fluorescence, 60 min;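 active = mean replicate inhibition of at least 30%, or all replicates individually reaching that 30% level; inactive = mean below 30% and not every replicate reaching it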
# S100A4 inh HTS – inhibitors of human S100A4 binding to myosin IIA peptide | inhibition, % at 10.7 µM | actives 0.14% (n = 360,000) | P26447 | AID 652163 | S100A4/TAMRA-MyoIIA peptide fluorescence polarization;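 active = mean inhibition of at least 70% across replicates, with every replicate also reaching that level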
# Target sequence (P26447 whole entry, looked up): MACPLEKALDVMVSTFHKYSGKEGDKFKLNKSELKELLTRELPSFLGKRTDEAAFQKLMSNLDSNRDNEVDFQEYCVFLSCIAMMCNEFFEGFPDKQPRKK
#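 Assay system: human S100A4 monomer with TAMRA-labelled myosin IIA peptide / Buffer or medium: Calcium-containing HEPES buffer, pH 7.2 / Reagent: TAMRA-labelled myosin IIA heavy-chain peptide probe, 5 nM / Compound: one dose per compound / Timing: polarization read 5 min after assay mix addition, stable 5–60 min / Benchmarks: neutral control DMSO, positive control TFP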
# A number is an active result; . = inactive; / = no result shown; ! = not active in a repeat.
SMILES,CFTR F508del cor,rRNA inh HTS,SIRT5 block,ERAP1 HTS inh,S100A4 inh HTS
Nc1nn2cc(-c3ccccc3)nc2c2ccccc12,.,-41,.,.,.
Cc1noc(C)c1NC(=O)Nc1cccc2c1O[C@H](CN(C)Cc1ccc(C(=O)Nc3ccccc3N)cc1)[C@H](C)CN([C@@H](C)CO)C2=O,.,.,.,.,.
C[C@@H]1CN([C@@H](C)CO)C(=O)Cc2cc(NS(=O)(=O)c3ccc(Cl)cc3)ccc2O[C@H]1CN(C)Cc1ccc(Oc2ccccc2)cc1,.,.,24,.,.
N#Cc1cccc(-c2ccc3c(c2)[C@@H]2[C@@H](CCN2C(=O)c2ccncc2)[C@@H](CO)N3)c1,.,.,.,.,98
O=C(NC(=S)Nc1ccccc1N1CCCC1)c1cccs1,/,.,.,.,.
CCSC1=NCCN1S(=O)(=O)c1ccc2ccccc2c1,.,-30,.,.,.
CCOc1ccccc1NC(=O)c1csc(C)c1C,.,-30.6,.,.,.
CC(=O)N1CCc2cc(S(=O)(=O)N3c4ccccc4CC3C)ccc21 (stereo unspecified),10.3,.,.,.,.
Cn1cnc(S(=O)(=O)N2C[C@H](O)COC[C@H]3O[C@@H](CC(=O)NC4CCC4)CC[C@@H]32)c1,.,.,.,.,.
O=C(CCSCCC(=O)NN=Cc1ccccc1O)NN=Cc1ccccc1O,.,.,.,.,.
COc1ccc(N2CCN(C(=O)C3CCCN(c4ncnc5c4nc4n5CCCCC4)C3)CC2)cc1 (stereo unspecified),.,-26,.,.,.
O=C(COC(=O)c1cccc(NS(=O)(=O)c2ccc(F)c(F)c2)c1)NC(=O)NC1CCCC1,/,-36,.,.,.
Cc1c(NCc2cccnc2)cccc1C(=O)O,.,.,.,.,.
C[C@@H]1CN([C@@H](C)CO)C(=O)c2cc(NC(=O)Nc3cccc4ccccc34)ccc2O[C@@H](C)CCCCO[C@H]1CN(C)C(=O)Nc1cccc2ccccc12,.,.,.,.,.
COc1ccc(NC(=O)N(C)C[C@H]2OCCCC[C@H](C)Oc3ccc(NC(=O)Cc4ccccc4)cc3C(=O)N([C@H](C)CO)C[C@@H]2C)cc1,.,.,.,.,.
O=C(C[C@H]1CC[C@H]2NC[C@H](O)COC[C@@H]2O1)NCCN1CCCCC1,.,.,.,.,115
O=C(CSc1ncccn1)NC1CCCc2ccccc21 (stereo unspecified),.,.,.,.,.
COc1ccc(S(=O)(=O)N2CCCCN3[C@H](CO)[C@@H](c4ccc(C#CC5CC5)cc4)[C@@H]3C2)cc1,.,.,20,.,.
C[C@H]1CN([C@@H](C)CO)S(=O)(=O)c2ccc(-c3cccnc3)cc2O[C@H]1CN(C)Cc1cccnc1,.,.,/,/,/
CCC(=O)NC[C@H]1[C@H](c2ccccc2)[C@@H](CO)N1C(=O)C1CCC1,.,.,.,.,.
C=CCc1cccc(/C=N/NC(=O)C(C)Nc2ccc(C)cc2)c1O (stereo unspecified),/,-31.8,.,.,.
C[C@@H]1CN([C@@H](C)CO)C(=O)c2cc(C#CC3CCCCC3)cnc2O[C@@H]1CN(C)S(=O)(=O)c1ccccc1,.,.,16,.,.
C/C(=N\NC(=O)CN1CCN(S(=O)(=O)c2ccc(C)cc2)CC1)c1ccc(O)cc1,.,.,15,/,.
Cc1noc(C)c1NC(=O)Nc1cccc2c1O[C@@H](CN(C)Cc1ccc(Oc3ccccc3)cc1)[C@@H](C)CN([C@H](C)CO)C2=O,.,.,37,.,.
C=CCOC(=O)[C@@H]1[C@H]2C(=O)O[C@H](c3ccccc3)[C@H](c3ccccc3)N2[C@H](c2ccc(OCCOC(=O)[C@@H]3C[C@@H]4C(=O)NCC(=O)N4[C@@H]3c3ccc(O)cc3)cc2)[C@@]12C(=O)Nc1ccc(I)cc12,.,/,.,.,.
SMILES,CFTR F508del cor,rRNA inh HTS,SIRT5 block,ERAP1 HTS inh,S100A4 inh HTS
CCOc1ccc(NC(=S)N2CCC(C(=O)c3ccc(OC)cc3)CC2)cc1,.,-14,/,.,.
COc1ccc(S(=O)(=O)N(C)C[C@@H]2Oc3ccc(NS(=O)(=O)c4cn(C)cn4)cc3C(=O)N([C@H](C)CO)C[C@H]2C)cc1,.,.,/,/,/
COc1ccc2c3c(n(C)c2c1)[C@@H](CO)N(C(=O)CN1CCOCC1)CC31CCN(C(C)=O)CC1,.,.,/,.,.
CN1CCN(C(=O)C[C@@H]2CC[C@@H]3[C@H](COC[C@@H](O)CN3C(=O)Nc3ccc(Cl)cc3)O2)CC1,.,.,.,.,.
CSc1cccc(NC(=O)CCCNC(=O)c2ccc(Cl)cc2)c1,.,.,/,51,.
O=C(COc1ccccc1)NCC(=O)N/N=C/C=C/c1ccccc1,/,.,19.8,.,.
COc1ccc(NC(=O)N(C)C[C@@H]2OCCCC[C@@H](C)Oc3ccc(NC(=O)Nc4ccc5c(c4)OCO5)cc3C(=O)N([C@H](C)CO)C[C@@H]2C)cc1,.,.,.,.,.
N#CCCCCn1ccc(NC(=O)c2ccc(Cl)cc2O)n1,.,-30,.,.,.
C[C@@H]1CN([C@@H](C)CO)C(=O)c2cccc(NC(=O)c3ccncc3)c2O[C@H]1CN(C)Cc1ccccc1,.,.,23,.,.
CCC1=NN(C(=O)C(=O)Nc2ccc(OC)cc2)C(O)(C(F)(F)F)C1 (stereo unspecified),.,-23,.,.,.
Cn1cnc(S(=O)(=O)N2CC[C@@H]3[C@@H](CO)Nc4ccc(C#Cc5ccc(F)cc5)cc4[C@@H]32)c1,.,.,.,.,.
O=C(Cc1cccc(NC(=O)C2CCN(C(=O)C3CCCC3)CC2)c1)Nc1cccc(C(=O)N2CCCCC2)c1,.,.,.,/,.
Cc1ccc(OCc2nc(C#N)c(N3CCCCC3)o2)cc1,.,-32,.,.,.
C[C@H]1CN([C@@H](C)CO)C(=O)Cc2cc(NC(=O)CCN3CCOCC3)ccc2O[C@@H]1CN(C)CC1CC1,.,.,.,.,.
Cc1nn(C(=O)C2CC2)c(C)c1Sc1ccc(Cl)cc1,/,.,.,.,.
CO[C@H]1CN(C)C(=O)c2ccc(NC(=O)C3CC3)cc2OC[C@H](C)N(Cc2cncnc2)C[C@H]1C,.,.,/,/,/
O=C(CCC(=O)Nc1cccc(Cl)c1)N/N=C/c1cc([N+](=O)[O-])ccc1O,.,.,15,.,.
CC(=O)N1c2ccc(S(=O)(=O)NCCC(=O)NC3CCC(C)CC3)cc2CC1C (stereo unspecified),.,.,44.4,.,.
COc1cccc(C(=O)OCn2nnc3ccccc3c2=O)c1,.,-22,.,.,.
Cc1cccc(NC(=O)c2n[nH]c([N+](=O)[O-])c2Br)c1C,.,-29.0,.,.,.
O=C(c1cc(COc2ccc3ncccc3c2)on1)N1CCCC1,.,-24,.,.,.
Cc1noc(C)c1S(=O)(=O)Nc1cccc2c1O[C@H](CN(C)Cc1ccc(Oc3ccccc3)cc1)[C@H](C)CN([C@@H](C)CO)C2=O,.,.,.,.,.
C[C@@H]1CN([C@H](C)CO)S(=O)(=O)c2ccc(-c3cccnc3)cc2O[C@H]1CN(C)C(=O)C1CCC1,.,.,.,.,.
